In series [1] the target is RAF proto-oncogene serine/threonine-protein kinase (Homo sapiens) (UniProt P04049). Description: Inhibition of human recombinant GST-fused cRAF expressed in baculovirus expression system using poly-Glu-Tyr (4:1) as substrate measured after 10 mins in presence of gamma-[33P]-ATP by scintillation counting analysis. In a few lines:
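GST-fused kinase domains were expressed in baculovirus and purified on glutathione-Sepharose. 10 min at ambient temperature, stopped with EDTA. Filter binding and scintillation counting. IC50 by linear regression of percent inhibition.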

Series [2] can be described thus: Half life in OFA rat at 25 mg/kg, po measured upto 24 hrs by HPLC/UV analysis. Format: ADME, organism-based. The following applies: in vivo. In a few lines: (§1)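 Female OFA rats, femoral artery/vein catheterized and recovered 96 h. Oral gavage of a micronized suspension in 0.5 % carboxymethyl cellulose at 25 or 3 mg/kg. Bioavailability taken against femoral-vein iv dosing. Plasma sampled 5 min–24 h (9 time points).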

The nature of series [3]: Oral bioavailability in OFA rat at 25 mg/kg measured upto 24 hrs by HPLC/UV analysis. The following applies: in vivo. Format: ADME, organism-based. In a few lines:
as §1

Here are results for one molecule from ChEMBL document CHEMBL5252510, “A Novel Potent Oral Series of VEGFR2 Inhibitors Abrogate Tumor Growth by Inhibiting Angiogenesis” (J Med Chem, 2016).

SMILES strings stand for the structures. The source made the active and inactive calls. The rule behind the calls is not given here.

Chain of RAF proto-oncogene serine/threonine-protein kinase (Homo sapiens) (P04049 whole entry, the tested form may be a part): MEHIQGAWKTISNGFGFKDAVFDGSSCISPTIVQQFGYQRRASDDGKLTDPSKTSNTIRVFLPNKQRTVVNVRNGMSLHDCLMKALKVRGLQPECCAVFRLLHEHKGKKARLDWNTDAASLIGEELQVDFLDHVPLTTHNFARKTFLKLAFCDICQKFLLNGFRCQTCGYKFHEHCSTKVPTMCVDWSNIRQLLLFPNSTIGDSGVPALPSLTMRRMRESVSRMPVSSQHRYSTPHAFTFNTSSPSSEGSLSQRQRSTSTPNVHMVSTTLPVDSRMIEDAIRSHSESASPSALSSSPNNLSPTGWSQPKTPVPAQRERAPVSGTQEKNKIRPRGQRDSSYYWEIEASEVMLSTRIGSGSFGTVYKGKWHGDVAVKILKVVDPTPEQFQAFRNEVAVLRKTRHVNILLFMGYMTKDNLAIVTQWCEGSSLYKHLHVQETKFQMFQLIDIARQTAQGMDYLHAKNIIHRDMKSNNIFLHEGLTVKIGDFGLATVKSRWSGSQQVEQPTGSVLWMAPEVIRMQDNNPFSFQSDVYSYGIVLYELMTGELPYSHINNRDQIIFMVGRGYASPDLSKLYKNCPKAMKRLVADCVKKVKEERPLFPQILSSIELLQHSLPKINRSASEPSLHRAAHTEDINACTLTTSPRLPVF

With `Nc1nccc(Oc2ccc3c(C(=O)Nc4cccc(C(F)(F)F)c4)cccc3c2)n1`, in series [1], the inhibition result was “Active”. The half-life (usually how long it takes for the measured level to halve) in series [2] was 2 h. In addition, the bioavailability – broadly, the share of a dose that reaches the circulation, judged against a reference dose that is usually intravenous – in series [3] came to 35%.
